3 molecules from ChEMBL document CHEMBL3414471 (J Med Chem, 2015) can be followed below.

pEC50, pKi: −log10 of the molar value. Active and inactive are the calls of the source. The rule behind the calls is not given here. Some results are limits rather than exact numbers.

A short description of data set [1]: Bioavailability in mouse. It counts as ADME, organism-based. Conditions: in vivo.
The target of data set [2] is T1, 5-hydroxytryptamine receptor 2C (Homo sapiens, UniProt P28335).
T1 sequence (P28335 whole entry): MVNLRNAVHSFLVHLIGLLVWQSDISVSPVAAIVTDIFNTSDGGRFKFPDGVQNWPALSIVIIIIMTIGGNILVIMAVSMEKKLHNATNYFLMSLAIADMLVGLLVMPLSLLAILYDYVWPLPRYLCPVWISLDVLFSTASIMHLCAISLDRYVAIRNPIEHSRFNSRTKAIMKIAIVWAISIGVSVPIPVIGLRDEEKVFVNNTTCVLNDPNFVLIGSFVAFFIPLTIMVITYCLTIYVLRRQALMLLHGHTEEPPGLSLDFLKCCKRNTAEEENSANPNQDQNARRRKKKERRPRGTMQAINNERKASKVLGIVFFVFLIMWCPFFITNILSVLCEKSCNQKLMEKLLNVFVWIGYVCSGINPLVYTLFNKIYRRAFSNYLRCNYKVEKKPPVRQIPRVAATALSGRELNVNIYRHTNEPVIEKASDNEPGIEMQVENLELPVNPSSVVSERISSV
In words: Agonist activity at human 5-HT2C receptor expressed in HEK293 cells assessed as calcium flux by FLIPR assay. It counts as functional, cell-based.

Data set [3] concerns the target T2, 5-hydroxytryptamine receptor 2C (Homo sapiens) (UniProt P28335).
T2 sequence (whole entry): T1 sequence (P28335 whole entry)
The experiment in a line: Agonist activity at human 5-HT2C receptor expressed in HEK293 cells assessed as calcium flux by FLIPR assay relative to 5-HT. It counts as functional, cell-based. An outline of the steps: (§1)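 Flp-In-293 cells stably expressing human 5-HT2A, 5-HT2B or 5-HT2C-INI; grown 24–48 h in DMEM/10% dialyzed FBS, plated on poly-L-Lys at 12000 cells/well in 1% dialyzed FBS for 24 h. Loaded 1 h at 37 °C with calcium dye in HBSS, 20 mM Hepes pH 7.40, 2.5 mM probenecid.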

Data set [4] deals with T3, 5-hydroxytryptamine receptor 2B (Homo sapiens, UniProt P41595). In words: Agonist activity at human 5-HT2B receptor expressed in HEK293 cells assessed as calcium flux at 10 uM by FLIPR assay. It counts as functional, cell-based. Summed up:
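Flp-In-293 cells stably expressing human 5-HT2A, 5-HT2B or 5-HT2C-INI, grown in DMEM with 10% dialyzed FBS, then plated for 24 h in 1% dialyzed FBS. Cells were loaded 1 h at 37 °C with calcium dye in Hepes-buffered HBSS, pH 7.40, containing 2.5 mM probenecid. FLIPR read 10 s baseline, then 120 s after drug addition.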
In general terms: A change in cytosolic calcium serves as a functional read-out for many receptors and channels.

Data set [5] has as its target T4, 5-hydroxytryptamine receptor 2A (Homo sapiens, UniProt P28223). In words: Agonist activity at human 5-HT2A receptor expressed in HEK293 cells assessed as calcium flux by FLIPR assay. It counts as functional, cell-based.
Data set [6] addresses T4, 5-hydroxytryptamine receptor 2A. In words: Agonist activity at human 5-HT2A receptor expressed in HEK293 cells assessed as calcium flux by FLIPR assay relative to 5-HT. It counts as functional, cell-based. An outline of the steps: as §1
For data set [7], the species on record is Homo sapiens. The experiment in a line: Selectivity ratio of EC50 for human 5-HT2A receptor to EC50 for human 5HT2C receptor.
The next data set addresses CYP2D6 (Homo sapiens, UniProt P10635). In words: Inhibition of human CYP2D6 using dextromethorphan as substrate at 10 uM. It counts as ADME. As to conditions: probe dextromethorphan.
Another data set addresses CYP2C9 (Homo sapiens, UniProt P11712). In words: Inhibition of human CYP2C9 using diclofenac as substrate at 10 uM. As to conditions: probe diclofenac. It counts as ADME.
The next data set has as its target CYP2C19 (Homo sapiens, UniProt P33261). The experiment in a line: Inhibition of human CYP2C19 using omeprazole as substrate at 10 uM. Conditions: probe omeprazole. It counts as ADME.
The target of another data set is T5, CYP2B6 (Homo sapiens, UniProt P20813).
T5 sequence (P20813 whole entry): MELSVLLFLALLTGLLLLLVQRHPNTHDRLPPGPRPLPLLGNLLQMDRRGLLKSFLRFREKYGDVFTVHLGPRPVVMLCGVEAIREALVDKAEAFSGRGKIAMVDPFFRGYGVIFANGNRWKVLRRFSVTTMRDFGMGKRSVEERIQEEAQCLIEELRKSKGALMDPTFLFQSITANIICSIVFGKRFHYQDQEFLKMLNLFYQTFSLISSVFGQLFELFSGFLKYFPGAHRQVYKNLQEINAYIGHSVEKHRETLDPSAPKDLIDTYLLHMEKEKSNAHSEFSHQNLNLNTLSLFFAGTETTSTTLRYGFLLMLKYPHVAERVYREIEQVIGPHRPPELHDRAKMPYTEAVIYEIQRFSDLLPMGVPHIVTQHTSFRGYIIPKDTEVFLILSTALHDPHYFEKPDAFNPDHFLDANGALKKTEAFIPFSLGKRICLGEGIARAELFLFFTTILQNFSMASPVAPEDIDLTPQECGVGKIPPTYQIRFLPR
In words: Inhibition of human CYP2B6 using bupropion as substrate at 10 uM. It counts as ADME. As to conditions: probe bupropion.

For data set [8], the target named is Voltage-gated inwardly rectifying potassium channel KCNH2 (Homo sapiens, UniProt Q12809). In words: Inhibition of human ERG channel expressed in CHO cells by patch clamp method. It counts as cell-based. As to conditions: human, cho.
Data set [9] has as its target T6, hERG (KCNH2) (Homo sapiens, UniProt Q12809). The experiment in a line: (§2) Inhibition of human ERG channel expressed in CHO cells at […] by patch clamp method. It counts as cell-based. As to conditions: CHO cells expressing human ERG channel. In general terms: In patch-clamp work, channel activity is measured electrically.
Data set [10] addresses T6, hERG (KCNH2). Described as §2. It counts as cell-based. Conditions: CHO cells expressing human ERG channel. The source holds these as a separate data set.
The target in data set [11] is T6, hERG (KCNH2). The experiment in a line: Inhibition of human ERG channel expressed in CHO cells at 3.3 uM by patch clamp method. It counts as cell-based. Conditions: CHO cells expressing human ERG channel. An outline of the steps:
(§3)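 hERG current recorded in CHO cells by automated patch clamp; percent inhibition at 0.37, 1.1, 3.3, 10 and 30 µM.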

For data set [12], the target named is T6, hERG (KCNH2). In words: Inhibition of human ERG channel expressed in CHO cells at 10 uM by patch clamp method. It counts as cell-based. Conditions: CHO cells expressing human ERG channel. Summed up:
as §3

In data set [13] the target is T6, hERG (KCNH2). The experiment in a line: Inhibition of human ERG channel expressed in CHO cells at 30 uM by patch clamp method. It counts as cell-based. As to conditions: CHO cells expressing human ERG channel. An outline of the steps:
as §3

Data set [14] deals with 5-hydroxytryptamine receptor 1A (Homo sapiens, UniProt P08908). In words: Binding affinity to 5HT1A receptor (unknown origin).
Chain of 5-hydroxytryptamine receptor 1A (P08908 whole entry): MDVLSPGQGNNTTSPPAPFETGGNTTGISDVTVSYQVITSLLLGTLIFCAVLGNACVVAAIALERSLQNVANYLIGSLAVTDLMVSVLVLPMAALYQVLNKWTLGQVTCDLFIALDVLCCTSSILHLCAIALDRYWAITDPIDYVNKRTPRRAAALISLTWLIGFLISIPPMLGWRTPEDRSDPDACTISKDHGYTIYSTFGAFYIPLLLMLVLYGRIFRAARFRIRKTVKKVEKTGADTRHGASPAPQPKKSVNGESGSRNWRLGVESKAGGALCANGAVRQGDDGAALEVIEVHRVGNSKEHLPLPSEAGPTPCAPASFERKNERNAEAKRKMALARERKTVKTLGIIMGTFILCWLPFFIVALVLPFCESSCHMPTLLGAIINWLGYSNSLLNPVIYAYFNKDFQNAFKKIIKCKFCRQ
Data set [15] has as its target 5-hydroxytryptamine receptor 7 (Homo sapiens, UniProt P34969). In words: Binding affinity to 5HT7 receptor (unknown origin).
The target in data set [16] is Alpha-2A adrenergic receptor (Homo sapiens, UniProt P08913). The experiment in a line: Binding affinity to adrenergic alpha-2A receptor (unknown origin).
Chain of Alpha-2A adrenergic receptor (P08913 whole entry): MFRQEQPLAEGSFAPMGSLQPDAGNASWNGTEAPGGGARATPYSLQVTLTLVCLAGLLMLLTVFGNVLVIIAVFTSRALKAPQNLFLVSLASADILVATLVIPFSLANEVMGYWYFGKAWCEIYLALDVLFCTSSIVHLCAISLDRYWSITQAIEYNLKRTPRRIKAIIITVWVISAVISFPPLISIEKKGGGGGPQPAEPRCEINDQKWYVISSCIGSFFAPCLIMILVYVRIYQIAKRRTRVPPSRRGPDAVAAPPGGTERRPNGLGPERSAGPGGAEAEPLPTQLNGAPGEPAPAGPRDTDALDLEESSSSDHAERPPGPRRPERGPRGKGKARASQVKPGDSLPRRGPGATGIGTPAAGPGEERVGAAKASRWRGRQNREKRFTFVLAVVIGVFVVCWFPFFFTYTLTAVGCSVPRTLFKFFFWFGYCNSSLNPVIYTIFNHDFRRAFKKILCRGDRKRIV
The target of data set [17] is Alpha-2B adrenergic receptor (Homo sapiens, UniProt P18089). The experiment in a line: Binding affinity to adrenergic alpha-2B receptor (unknown origin).
For data set [18], the target named is Alpha-2C adrenergic receptor (Homo sapiens, UniProt P18825). The experiment in a line: Binding affinity to adrenergic alpha-2C receptor (unknown origin).
Another data set has as its target D(3) dopamine receptor (Homo sapiens, UniProt P35462). The experiment in a line: Binding affinity to dopamine D3 receptor (unknown origin).
The test system of another data set is Mus musculus. In words: Antipsychotic activity in C57BL/6J mouse assessed as reduction of amphetamine-induced locomotor activity administered ip 15 mins prior to amphetamine challenge measured for 105 mins by open field test relative to vehicle-treated control. It counts as functional, organism-based.
The target of a further data set is CYP3A4 (Homo sapiens, UniProt P08684). The experiment in a line: Inhibition of human CYP3A4 using midazolam as substrate at 10 uM. It counts as ADME. Conditions: probe midazolam. Summed up:
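Human liver microsomes with test compound at 10 µM; percent inhibition determined using bupropion (2B6), dextromethorphan (2D6) or midazolam (3A/3A4) as probe substrates.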

Data set [19] deals with 5-hydroxytryptamine receptor 6 (Homo sapiens, UniProt P50406). The experiment in a line: Binding affinity to 5HT6 receptor (unknown origin).
Chain of 5-hydroxytryptamine receptor 6 (P50406 whole entry): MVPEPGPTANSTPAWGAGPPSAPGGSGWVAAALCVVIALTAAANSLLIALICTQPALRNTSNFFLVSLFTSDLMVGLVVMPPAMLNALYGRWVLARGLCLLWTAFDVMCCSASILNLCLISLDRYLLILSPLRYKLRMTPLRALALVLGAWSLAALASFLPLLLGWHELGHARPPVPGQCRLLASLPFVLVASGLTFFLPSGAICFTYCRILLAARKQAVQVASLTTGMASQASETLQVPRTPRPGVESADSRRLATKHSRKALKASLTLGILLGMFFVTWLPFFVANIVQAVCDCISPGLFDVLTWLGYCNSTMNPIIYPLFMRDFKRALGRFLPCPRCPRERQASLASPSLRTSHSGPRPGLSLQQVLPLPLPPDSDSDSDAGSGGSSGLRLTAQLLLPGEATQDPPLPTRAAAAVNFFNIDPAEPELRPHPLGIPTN
The target of data set [20] is T2, 5-hydroxytryptamine receptor 2C (Homo sapiens). In words: (§4) Agonist activity at 5HT2C receptor (unknown origin) relative to control.
For data set [21], the target named is T1, 5-hydroxytryptamine receptor 2C. The data set is described as §4.
In data set [22] the target is T3, 5-hydroxytryptamine receptor 2B. The experiment in a line: Agonist activity at 5HT2B receptor (unknown origin) relative to control. Summed up:
as §1

The species named for data set [23] is Homo sapiens. In words: Selectivity ratio of EC50 for 5HT2B receptor (unknown origin) to EC50 for 5HT2C receptor (unknown origin).

T6 sequence (Q12809 whole entry): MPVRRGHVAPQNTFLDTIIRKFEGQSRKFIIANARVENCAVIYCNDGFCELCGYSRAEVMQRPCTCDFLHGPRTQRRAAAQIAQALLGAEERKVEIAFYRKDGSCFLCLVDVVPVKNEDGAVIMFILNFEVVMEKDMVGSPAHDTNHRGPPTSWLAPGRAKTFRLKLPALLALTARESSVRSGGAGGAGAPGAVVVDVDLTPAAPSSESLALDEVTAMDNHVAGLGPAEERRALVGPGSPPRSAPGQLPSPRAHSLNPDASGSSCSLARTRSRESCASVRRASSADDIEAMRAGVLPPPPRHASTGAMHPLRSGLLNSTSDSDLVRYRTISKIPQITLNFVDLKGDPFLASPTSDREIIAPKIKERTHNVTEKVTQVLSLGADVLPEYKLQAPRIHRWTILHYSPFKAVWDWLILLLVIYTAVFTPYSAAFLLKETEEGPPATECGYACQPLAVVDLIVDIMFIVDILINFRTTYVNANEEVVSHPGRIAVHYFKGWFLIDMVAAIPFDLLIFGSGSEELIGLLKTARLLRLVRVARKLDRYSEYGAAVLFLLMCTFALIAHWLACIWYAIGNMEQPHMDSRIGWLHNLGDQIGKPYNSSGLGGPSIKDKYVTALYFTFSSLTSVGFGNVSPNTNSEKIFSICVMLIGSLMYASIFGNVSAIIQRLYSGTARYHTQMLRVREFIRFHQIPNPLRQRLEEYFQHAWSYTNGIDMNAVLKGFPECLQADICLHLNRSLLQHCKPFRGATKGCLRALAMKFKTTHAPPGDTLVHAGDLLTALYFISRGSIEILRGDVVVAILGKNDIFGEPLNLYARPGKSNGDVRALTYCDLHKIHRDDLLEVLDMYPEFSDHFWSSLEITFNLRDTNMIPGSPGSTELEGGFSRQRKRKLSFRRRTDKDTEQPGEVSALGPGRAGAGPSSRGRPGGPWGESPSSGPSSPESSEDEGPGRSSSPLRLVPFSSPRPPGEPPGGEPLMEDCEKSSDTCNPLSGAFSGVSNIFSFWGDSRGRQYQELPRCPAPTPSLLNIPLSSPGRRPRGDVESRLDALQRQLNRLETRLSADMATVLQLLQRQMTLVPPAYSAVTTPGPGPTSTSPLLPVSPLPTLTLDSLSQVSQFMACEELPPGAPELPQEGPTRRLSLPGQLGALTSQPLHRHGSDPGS
T3 sequence (P41595 whole entry): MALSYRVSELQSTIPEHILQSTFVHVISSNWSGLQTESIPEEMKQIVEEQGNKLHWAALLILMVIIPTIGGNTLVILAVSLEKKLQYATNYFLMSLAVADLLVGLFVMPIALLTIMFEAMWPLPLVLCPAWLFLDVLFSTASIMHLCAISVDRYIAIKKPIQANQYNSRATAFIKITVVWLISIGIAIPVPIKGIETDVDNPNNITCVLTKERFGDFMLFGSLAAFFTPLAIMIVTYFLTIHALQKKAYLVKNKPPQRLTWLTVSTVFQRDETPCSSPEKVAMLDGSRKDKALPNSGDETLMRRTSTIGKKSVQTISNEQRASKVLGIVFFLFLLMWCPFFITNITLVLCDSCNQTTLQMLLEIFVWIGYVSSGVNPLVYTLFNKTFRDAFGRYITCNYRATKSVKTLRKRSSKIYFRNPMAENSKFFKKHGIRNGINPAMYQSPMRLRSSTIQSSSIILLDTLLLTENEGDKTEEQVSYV
T4 sequence (P28223 whole entry): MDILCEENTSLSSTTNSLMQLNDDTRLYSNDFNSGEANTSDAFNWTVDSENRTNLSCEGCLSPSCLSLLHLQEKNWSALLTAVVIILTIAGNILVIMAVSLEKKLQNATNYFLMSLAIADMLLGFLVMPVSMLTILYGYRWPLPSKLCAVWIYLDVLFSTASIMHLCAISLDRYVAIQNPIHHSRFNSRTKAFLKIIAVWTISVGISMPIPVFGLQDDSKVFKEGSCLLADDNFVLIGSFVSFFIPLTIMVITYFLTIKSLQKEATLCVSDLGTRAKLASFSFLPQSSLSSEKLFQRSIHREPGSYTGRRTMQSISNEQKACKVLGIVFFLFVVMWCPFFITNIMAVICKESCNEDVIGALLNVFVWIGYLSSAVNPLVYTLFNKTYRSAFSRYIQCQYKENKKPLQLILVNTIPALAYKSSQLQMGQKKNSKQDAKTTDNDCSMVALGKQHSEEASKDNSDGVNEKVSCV
Chain of D(3) dopamine receptor (P35462 whole entry): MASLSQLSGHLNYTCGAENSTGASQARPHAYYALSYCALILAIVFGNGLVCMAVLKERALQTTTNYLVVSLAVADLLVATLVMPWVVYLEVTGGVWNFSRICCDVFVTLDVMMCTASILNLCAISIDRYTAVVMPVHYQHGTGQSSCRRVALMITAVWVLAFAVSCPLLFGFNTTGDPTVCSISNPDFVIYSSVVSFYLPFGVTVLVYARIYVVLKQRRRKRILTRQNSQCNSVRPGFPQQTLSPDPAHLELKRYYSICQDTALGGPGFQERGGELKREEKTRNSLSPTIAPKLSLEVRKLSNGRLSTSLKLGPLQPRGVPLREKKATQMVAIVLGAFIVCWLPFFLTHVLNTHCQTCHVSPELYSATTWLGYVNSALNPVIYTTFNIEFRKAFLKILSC
Chain of CYP2C19 (P33261 whole entry): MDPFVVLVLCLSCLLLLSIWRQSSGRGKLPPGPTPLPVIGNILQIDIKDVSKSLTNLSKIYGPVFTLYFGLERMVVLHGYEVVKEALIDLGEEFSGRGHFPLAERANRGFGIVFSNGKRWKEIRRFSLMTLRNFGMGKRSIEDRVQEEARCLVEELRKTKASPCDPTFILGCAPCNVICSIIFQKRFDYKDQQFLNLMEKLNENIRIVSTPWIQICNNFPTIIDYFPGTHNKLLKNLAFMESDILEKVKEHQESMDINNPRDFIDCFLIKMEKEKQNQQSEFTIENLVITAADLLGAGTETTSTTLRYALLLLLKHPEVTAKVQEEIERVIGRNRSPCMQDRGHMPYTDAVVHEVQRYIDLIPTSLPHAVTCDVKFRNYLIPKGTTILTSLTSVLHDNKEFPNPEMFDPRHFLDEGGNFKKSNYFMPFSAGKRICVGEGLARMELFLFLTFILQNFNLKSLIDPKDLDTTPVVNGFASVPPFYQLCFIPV
Chain of 5-hydroxytryptamine receptor 7 (P34969 whole entry): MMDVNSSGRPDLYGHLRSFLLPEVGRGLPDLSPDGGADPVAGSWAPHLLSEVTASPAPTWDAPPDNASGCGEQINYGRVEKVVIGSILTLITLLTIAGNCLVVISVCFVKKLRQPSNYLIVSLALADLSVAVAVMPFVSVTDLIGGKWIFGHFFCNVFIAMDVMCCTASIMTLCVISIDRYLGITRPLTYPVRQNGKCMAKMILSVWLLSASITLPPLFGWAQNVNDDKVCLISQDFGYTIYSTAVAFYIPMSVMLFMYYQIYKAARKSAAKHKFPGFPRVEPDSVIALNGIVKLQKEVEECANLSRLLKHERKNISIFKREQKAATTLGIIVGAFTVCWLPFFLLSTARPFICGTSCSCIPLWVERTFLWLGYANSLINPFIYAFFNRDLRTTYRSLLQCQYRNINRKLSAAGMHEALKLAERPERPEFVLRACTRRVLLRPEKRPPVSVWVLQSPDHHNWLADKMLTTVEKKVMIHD

Turning to `NC[C@H]1C[C@@H]1c1cc(O)ccc1OCC1CC1`, the bioavailability in data set [1] was found to be 3.2%.
Turning to `C=CCOc1ccc(F)cc1[C@H]1C[C@@H]1CN.Cl`, the values for the negative-log EC50 (pEC50) in data set [2] and in data set [5] were 8.38 and 6.43, respectively. In addition, the maximum response (Emax) was determined as 87% in [3] and 56% in [6]. For the same molecule, the outcome in [4] was inactive. Further, in the data set listed under Homo sapiens [7], the Ratio EC50 stood at 89. In addition, the inhibition at 10 µM stood at 43% at CYP2D6; 35% on CYP2C9; 22% against CYP2C19; 80% against CYP2B6; 29% on hERG (KCNH2) [12]; 15% against CYP3A4. The “inhibition (INH)” value in [8] is listed as “Dose-dependent effect”. For the same molecule, the inhibition at […] stood at 6.4% on hERG (KCNH2) [9] and 8.7% against hERG (KCNH2) [10]. The molecule further gave an inhibition at 3.3 µM at hERG (KCNH2) [11] of 18%. On hERG (KCNH2) [13], this molecule showed an inhibition at 30 µM of 45%. The pKi (in data set [14]; in [15]; in [16]; in data set [17]; in data set [18]; at D(3) dopamine receptor) was above 6.00 throughout. In data set [19], this molecule had a negative logarithm of the Ki (pKi) above 6.00. In the data set with Mus musculus, the Activity entry is “Dose-dependent effect”.
`Clc1cccc(COc2cncc(N3CCNCC3)n2)c1`: the Emax in data set [20] came to 93%; in [22], 57%. The pEC50 in data set [21] is 9.96; in data set [22] it was 7.19. Also, the Ratio EC50 in the data set filed under Homo sapiens [23] came out at 600.

A word on the bioavailability: it is dose-corrected exposure relative to a reference, in per cent. As a reminder, the pEC50 is the EC50 on a negative log10 scale, so that one unit is a factor of ten. Broadly, the Emax is the size of the effect at its maximum, as opposed to the concentration needed. In general, inhibition refers to how much of the control response was suppressed. Lower therefore signals a weak effect. What is called pKi is −log10 of the Ki, conventionally taken in molar units.
